Compound activity deposited in PubChem by several laboratories.
PKA-R1A act = activators of PKA-R1A holoenzyme, primary screen, biochemical, fluorescence polarization, Cy5-IP20, bovine R1A, mouse PKAc; cAMP-dependent protein kinase type I-alpha regulatory subunit (Bos taurus) + …; PKA-R1A dissociation; scaled: DMSO 0%, 113 µM cGMP 100%; activation, % at 11.4 µM; hit rate 0.083% among 340,000; AID 504707, 2011;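 active means percent activation above the mean of all tested compounds plus 3 SD, cut at about 19% in these data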;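 further: higher means more PKAc released from R1A so a rise in polarization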
PKA-R2B act = activators of PKA-R2B holoenzyme, primary screen, biochemical, fluorescence polarization, Cy5-IP20, human | PKA-R2B holoenzyme dissociation; R2B truncated from residue 108, S112A mutant; 0% DMSO only, 100% 113 µM cGMP | AID 504700, 2011 | activation, % at 11.4 µM | cAMP-dependent protein kinase catalytic subunit beta (Homo sapiens) + cAMP-dependent … | hit rate 0.079% among 340,000;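 active means activation above a cutoff set at the mean over all compounds plus 3 SD, cut at about 18% in these data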;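 further: higher means more holoenzyme dissociation and a rise in polarization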
Target sequence (P31323 whole entry, looked up, other chains not shown, the tested form may be a part): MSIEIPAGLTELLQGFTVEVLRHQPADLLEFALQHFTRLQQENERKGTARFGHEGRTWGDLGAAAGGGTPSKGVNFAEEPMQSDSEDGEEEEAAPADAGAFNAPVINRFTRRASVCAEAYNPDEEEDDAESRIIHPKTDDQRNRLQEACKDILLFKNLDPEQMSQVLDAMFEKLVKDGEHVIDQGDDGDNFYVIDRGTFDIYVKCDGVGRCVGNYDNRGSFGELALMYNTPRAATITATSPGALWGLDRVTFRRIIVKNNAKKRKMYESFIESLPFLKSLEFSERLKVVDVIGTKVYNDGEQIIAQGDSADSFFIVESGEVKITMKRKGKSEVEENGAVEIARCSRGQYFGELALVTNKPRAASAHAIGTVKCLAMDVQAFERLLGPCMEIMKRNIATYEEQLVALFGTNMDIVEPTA
ATG4B inh = ATG4B protease inhibitors, primary screen, biochemical, fluorescence, uHTS; hit rate 0.51% among 340,000; inhibition, % at 8.33 µM; ATG4B cleavage of LC3-PLA2, NBD-HPC fluorescence, 1 h; Cysteine protease ATG4B (Homo sapiens), Q9Y4P1; in the data active means inhibition above about 40%
T cell HTS = modulators of CD8 T cell-vesicle binding, primary screen, mouse 2C CD8+ T cells, flow cytometry | 2C CD8+ T cell-vesicle binding; active compounds read low | hit rate 0.068% among 330,000 | AID 2052, 2009 | response (vesicle binding), % at 7 µM;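 active means response, share of CD8 T cells binding vesicles, and their 90th percentile fluorescence all below set limits, cut at about 80% in these data, passing the limit was not always enough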;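 further: values below 100% mean blocked vesicle binding to the CD8+ T cells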
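Read-out – percent CD8+ FL2 mean versus row control · System – murine 2C transgenic CD8+ T lymphocytes · Times – 1.5 h cell–vesicle binding at 37 °C, then 20 min icy labelling · Control set – naked vesicles low, QL9 vesicles with vehicle high · Detection – cytometric PE anti-B7-1 and Alexa647 anti-CD8 signals after 1% paraformaldehyde fixation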
HKDC1 inhibitor = HKDC1 hexokinase inhibitors, primary screen, biochemical, fluorescence, uHTS. Q2TB90. recombinant HKDC1, G6PDH/diaphorase resazurin coupled fluorescence. inhibition, % at 20 µM. hit rate 0.16% among 340,000. AID 493160, 2011;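 active means inhibition above about 35% when tested at 20 µM, limit read from the data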;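 further: plate controls were DMSO wells with enzyme for no effect and DMSO wells lacking enzyme for full effect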
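Material – in-house recombinant HK5 (HKDC1) enzyme · Quantity – HKDC1 at 5 µg/mL · Buffer or medium – pH 8.0 Tris buffer with 10 mM MgCl2 · Reagent – glucose with 1 mM ATP · Dosing – single 20 µM dose · Times – reaction time 90 min, room temperature, protected from light · Technique – resorufin fluorescence at 613 nm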
PfGluPho inh = PfG6PD enzyme inhibitors, primary screen, biochemical, fluorescence intensity, uHTS; hit rate 0.78% among 350,000; glucose-6-phosphate dehydrogenase-6-phosphogluconolactonase (Plasmodium falciparum 3D7); PfGluPho enzyme, NADPH resazurin-diaphorase fluorescence; inhibition, % at 20 µM;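 active means inhibition reaching at least a set limit at 20 µM in the primary screen, cut at about 59% in these data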;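 further: 0% = DMSO wells with substrate and 100% = DMSO wells lacking glucose-6-phosphate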
PfG6PD confirm = PfG6PD inhibitors, hit retest, confirmation, biochemical, fluorescence intensity, single concentration | shares compounds with PfGluPho inh | recombinant PfGluPho, NADPH-diaphorase-resazurin fluorescence | inhibition, % at 20 µM | hit rate 34% among 2,400;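 active means inhibition of at least 50% at 20 µM in any single replicate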;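 further: 0% = DMSO with substrate and 100% = DMSO lacking glucose-6-phosphate substrate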
Diaphorase 10uM = diaphorase inhibitors and chemical oxidizers, confirmation, counter-screen for P. falciparum G6PD inhibitor project, biochemical, fluorescence intensity, 10 µM NADPH; shares compounds with PfGluPho inh; diaphorase-coupled resazurin reduction, NADPH 10 uM; inhibition, % at 20 µM; hit rate 39% among 820; AID 504862, 2011;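 active means average inhibition reaching 50% or more with the compound at 20 µM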;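 further: resorufin red fluorescence formed as diaphorase reduces resazurin using NADPH; 0% = DMSO with enzyme and 100% = DMSO without enzyme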
Diaphorase 30uM = diaphorase inhibitors and chemical oxidizers, confirmation, counter-screen for P. falciparum G6PD inhibitor project, biochemical, fluorescence intensity, 30 µM NADPH | inhibition, % at 20 µM | hit rate 29% among 820 | shares compounds with PfGluPho inh | Diaphorase/resazurin coupled assay, resorufin fluorescence;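 active means inhibition averaging 50% or more, tested at 20 µM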;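 further: 0% = DMSO with enzyme and 100% = DMSO wells lacking diaphorase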
Starred values were filed as active, the others as inactive. An excerpt weighted towards active compounds, which were near 1.6% of everything screened.

For S=C1Nc2ccccc2CS1 the results were PKA-R1A act 1.1, PKA-R2B act -1.8 and PfGluPho inh 3.6.
`CS(=O)(=O)c1ccc(N)c(SSc2cc(S(C)(=O)=O)ccc2N)c1` gave PKA-R1A act -6.4, PKA-R2B act 10.7, ATG4B inh -11.4, T cell HTS 346.3, HKDC1 inhibitor 8.8, PfGluPho inh 97.0*, PfG6PD confirm 99.1*, Diaphorase 10uM -29.0 and Diaphorase 30uM -19.9.
For Cc1ccc(-c2cn3c(=S)[nH]nc3s2)cc1 the results were PKA-R1A act -11.4, PKA-R2B act 3.7, ATG4B inh 4.0, T cell HTS 351.1, HKDC1 inhibitor -29.9, PfGluPho inh 65.0* and PfG6PD confirm 37.9.
Screening CCOc1ccc2ccccc2c1/C=N/NC(=O)CC1(C)OCCCO1 returned PKA-R1A act 5.5, PKA-R2B act -6.2, ATG4B inh -18.3, T cell HTS 323.2, HKDC1 inhibitor -9.2, PfGluPho inh 76.6*, PfG6PD confirm 57.4*, Diaphorase 10uM 59.5* and Diaphorase 30uM 55.4*.
COc1ccc(-c2cn3c(C)c(C(=O)Nc4ccncc4)sc3n2)cc1 was read as PKA-R1A act -4.2, PKA-R2B act -3.6, ATG4B inh -23.5, T cell HTS 634.1, HKDC1 inhibitor -3.2, PfGluPho inh 65.1* and PfG6PD confirm 18.9.
`Cc1ccc(-c2c[n+](Cc3ccc(Cl)c(Cl)c3)c3n2CCC3)cc1` gave PKA-R1A act -3.9, PKA-R2B act 6.8, ATG4B inh 5.8, T cell HTS 223.0, HKDC1 inhibitor -9.4 and PfGluPho inh 1.3.
`O=C(/C=C/c1ccccc1)Nc1scc(-c2ccccc2)c1C(=O)O` gave PKA-R1A act -8.1, PKA-R2B act -16.1, ATG4B inh 23.6, HKDC1 inhibitor 1.6, PfGluPho inh 60.6* and PfG6PD confirm 25.9.
For O=c1c2ccccc2sn1-c1cc(S(=O)(=O)N2CCOCC2)ccc1N1CCCC1 the results were PKA-R1A act 1.7, PKA-R2B act -4.0, ATG4B inh 0.7, T cell HTS 634.6, HKDC1 inhibitor -7.1, PfGluPho inh 112.4*, PfG6PD confirm 107.2*, Diaphorase 10uM -10.3 and Diaphorase 30uM -6.6.
COc1ccc(Cl)cc1C=CC=Nc1ccccc1O was read as PKA-R1A act 2.2, PKA-R2B act -4.2, ATG4B inh 5.8, HKDC1 inhibitor 21.6, PfGluPho inh 75.8* and PfG6PD confirm 19.2.
Screening CN1CCSc2ccc(C(=O)NCc3cccc(F)c3)cc21 returned PKA-R1A act 4.5, PKA-R2B act -7.9, ATG4B inh 9.7, T cell HTS 481.9, HKDC1 inhibitor 2.5, PfGluPho inh 68.8* and PfG6PD confirm -20.3.
